# Values joined by “and” are separate entries in the source; they are usually repeats but may differ in a detail not shown here. Equal entries are not always repeated. In all, about 360,000 compounds went through this assay and about 200 (0.056%) were called active. What follows is part of a selection rich in actives, with near analogues and random picks from the rest. A number with no mark means an inactive call.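 Rule for the calls: active = mean normalized replicate activation at least 10% and every replicate at or above 10%; inconclusive = only one of the two criteria met; inactive = mean below 10% and not all replicates reach 10%.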
# Test: activators of inactive X chromosome reactivation, primary screen, imaging, XiGFP fibroblasts, GFP high-content imaging, set 2 (AID 743238);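 note: 0% = median of on-plate neutral control wells and 100% = ellipticine 6 µM median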
# Conditions: XiGFP mouse fibroblasts, % GFP-positive cells imaging, 3 d; at 7.58 µM; active compounds read high; cells co-treated with 5-aza-dC sensitizer; scaled so ellipticine positive control = 100%
# Summary of the method: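 System: 68-5-11 XiGFP fibroblast line; Timing: 3 days compound exposure; Compound dosing: one concentration, pinned; Benchmarks: positive control ellipticine, 6 µM final; Buffer or medium: DMEM containing 5-aza-dC.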
row,Compound,activation
1,COc1ccc2c3c(n(C)c2c1)[C@@H](CO)N(C(C)=O)CC31CCN(Cc2ccc(Cl)cc2)CC1,0.225%
2,COc1ccccc1-c1ccc([C@H]2[C@@H](CO)N(CC3CC3)C23CN(S(C)(=O)=O)C3)cc1,0.04%
3,C[C@@H](NC(=O)C[C@@H]1C[C@@H]2c3cc(NC(=O)c4cccnc4)ccc3O[C@@H]2[C@H](CO)O1)c1ccccc1,-0.0445%
4,CNc1ccc([N+](=O)[O-])cc1C(=O)O,34.2% (active)
5,CC(C)CC#Cc1cnc2c(c1)C(=O)N([C@H](C)CO)C[C@H](C)[C@H](CN(C)CC1CCOCC1)O2,0.516%
6,CCC(=O)Nc1ccc2c(c1)C(=O)N(C)C[C@H](OC)[C@H](C)CN(C(=O)c1ccccc1F)[C@@H](C)CO2,0.375%
7,CO[C@@H]1CN(C)C(=O)c2cc(NC(=O)C3CCCC3)ccc2OC[C@@H](C)N(C(=O)Nc2ccc(C(F)(F)F)cc2)C[C@H]1C,0.0025%
8,C[C@@H]1CCCCO[C@H](CN(C)C(=O)CCCN(C)C)[C@H](C)CN([C@@H](C)CO)C(=O)c2cc(NS(=O)(=O)c3ccc(Cl)cc3)ccc2O1,0.114%
9,CCC(=O)NC[C@H]1[C@@H](c2ccc(C3=CCCC3)cc2)[C@@H](CO)N1C(=O)C1CC1,-0.043%
10,CO[C@@H]1CN(C)C(=O)c2cc(NC(=O)Nc3ccccc3F)ccc2OC[C@H](C)NC[C@H]1C,-0.018%
11,O=C(C[C@@H]1CC[C@@H](NC(=O)c2ccc3c(c2)OCO3)[C@H](CO)O1)NCc1ccc(F)cc1,0.149%
12,COc1ccc2c3c(n(C)c2c1)[C@@H](CO)N(Cc1ccccc1F)CC31CCN(C(=O)C2CCOCC2)CC1,-0.019%
13,CCCNC(=O)C[C@H]1C[C@@H]2c3cc(NC(=O)COC)ccc3O[C@@H]2[C@@H](CO)O1,-0.017%
14,CCCC#Cc1ccc([C@H]2[C@H]3CN(C(=O)Nc4cc(F)ccc4F)CC(=O)N3[C@H]2CO)cc1,0.26%
15,O=C(Nc1ccc(F)cc1)N1CC(=O)N2[C@H](CO)[C@H](c3ccc(C#Cc4ccccc4)cc3)[C@H]2C1,0.018%
16,O=C(C[C@@H]1CC[C@@H](NC(=O)C2CCOCC2)[C@H](CO)O1)NCC1CC1,-0.115%
17,CC(C)NC(=O)N(C)C[C@@H]1Oc2c(cccc2N(C)C)C(=O)N([C@H](C)CO)C[C@@H]1C,0.155%
18,COc1ccc(S(=O)(=O)Nc2cccc3c2O[C@H](CN(C)C(=O)Nc2cccc4ccccc24)[C@H](C)CN([C@@H](C)CO)C3=O)cc1,-0.983%
19,O=C(c1ccncc1)N1C[C@H]2[C@@H](c3ccccc31)[C@H](CO)N2C(=O)Nc1ccc(F)cc1,0.255%
20,O=C(C[C@H]1C[C@H]2c3cc(NC(=O)Nc4ccc(C(F)(F)F)cc4)ccc3O[C@H]2[C@@H](CO)O1)NCc1cccnc1,0.387%
21,C[C@@H]1CN([C@@H](C)CO)C(=O)c2cc(NC(=O)Nc3cccc4ccccc34)ccc2O[C@@H](C)CCCCO[C@@H]1CN(C)S(=O)(=O)c1ccc(Cl)cc1,0.307%

row,Compound,activation
1,Cc1c(/C=N\NC(=O)c2cc3ccccc3o2)c2ccccc2n1C,16.6% (active)
2,CN1C(=O)c2cc(NC(=O)c3cccc(F)c3)ccc2OC[C@@H]2O[C@@H](CC(=O)NCC3CCCCC3)CC[C@H]21,-0.045% and -0.023%
3,C[C@H](CO)N1C[C@H](C)[C@@H](CN(C)S(=O)(=O)c2cccs2)Oc2ccc(NC(=O)Nc3ccc(C(F)(F)F)cc3)cc2CC1=O,-0.017%
4,COc1ccc(NC(=O)N(C)C[C@H]2Oc3c(NC(=O)Nc4cccc5ccccc45)cccc3C(=O)N([C@@H](C)CO)C[C@H]2C)cc1,-0.612%
5,CC(C)(C)n1nc2c(c1NC(=O)c1cc3ccccc3o1)CSC2,0%
6,O=C(Nc1cccc(C(=O)O)c1)/C(=C\c1ccccc1)NC(=O)c1ccc(Br)o1,97.3% (active)
7,C/C=C/c1ccccc1[C@H]1[C@@H](C#N)N(c2nc(CC)cs2)[C@@H]1CO,-0.0085%
8,CC(=O)N1[C@@H]2c3ccc(-c4ccccc4)c(=O)n3C[C@@H]2[C@@H](CO)[C@@H]1C(=O)NCc1ccccc1F,0.21%
9,CO[C@H]1CN(C)C(=O)c2cc(NS(C)(=O)=O)ccc2OC[C@@H](C)N(C)C[C@@H]1C,-0.465%
10,Cc1noc(C)c1NC(=O)Nc1ccc2c(c1)C(=O)N([C@H](C)CO)C[C@@H](C)[C@H](CN(C)C(=O)Nc1cccc3ccccc13)OCCCC[C@@H](C)O2,0.305%
11,COc1ccc2c3c(n(C)c2c1)[C@H](CO)N(C(C)=O)CC31CN(Cc2ccc(Cl)cc2)C1,-0.0005%
12,CO[C@H]1CN(C)C(=O)c2cc(NC(=O)C3CC3)ccc2OC[C@@H](C)NC[C@H]1C,0.168%
13,Cc1ccc(S(=O)(=O)N(C)CC(=O)NCCc2c[nH]c3ccccc23)cc1,0.082%
14,N#CC1(Nc2ccc(-c3ccc(Cl)cc3)cc2)CCCC1,-0.0155%
15,C/C=C/c1ccc([C@H]2[C@@H](CO)N(C(=O)CC)[C@H]2CN(C)C(=O)C2CC2)cc1,0.008%
16,COc1cccc(S(=O)(=O)N[C@H]2C=C[C@H](CC(=O)NC3Cc4ccccc4C3)O[C@H]2CO)c1,0.645%
17,C[C@@H]1CC=CC[C@@H](c2ccccc2)NC(=O)[C@@H](Cc2ccccc2)N(C)C(=O)c2ccccc2O1 (mixture of isomers),0.0795%
18,Cc1ccc(S(=O)(=O)N2C[C@H](O)COC[C@@H]3O[C@H](CC(=O)N[C@H]4CCN(Cc5ccccc5)C4)CC[C@H]32)cc1,0.108%
19,Cc1cccc(N2CCN(C(C)C(=O)N3CCc4ccccc43)CC2)c1C (stereo not drawn),0.0055%
20,COc1ccc(S(=O)(=O)Nc2ccc3c(c2)CC(=O)N([C@@H](C)CO)C[C@@H](C)[C@H](CN(C)S(=O)(=O)c2ccccc2)O3)cc1,0.178%
21,COc1ccc2c3c([nH]c2c1)[C@@H](CO)N(C(=O)c1ccccc1)CC31CCN(C(=O)Nc2cccc(F)c2)CC1,0.295%

row,Compound,activation
1,C[C@@H]1CN([C@@H](C)CO)C(=O)c2cc(C#CC3CCCCC3)cnc2O[C@@H]1CN(C)Cc1cncnc1,-1.05%
2,C[C@@H]1CCCCO[C@@H](CN(C)Cc2ccncc2)[C@@H](C)CN([C@H](C)CO)C(=O)c2cc(NS(=O)(=O)c3cccs3)ccc2O1,0.415%
3,C/C=C/c1ccc([C@@H]2[C@H](CO)N(CC3CCOCC3)C23CN(S(=O)(=O)CC)C3)cc1,0.064%
4,O=C(C[C@@H]1CC[C@H](NS(=O)(=O)c2ccc(F)cc2)[C@@H](CO)O1)NCc1ccccc1F,-0.283%
5,COc1cc(CN2CC3(CN(S(=O)(=O)c4cccs4)C3)c3c(n(C)c4cc(OC)ccc34)[C@H]2CO)cc(OC)c1,0.325%
6,O=S(=O)(NC1CC1)c1ccc2c3c(cccc13)CC2,0.001%
7,C[C@@H]1CN([C@@H](C)CO)C(=O)c2cc(NS(=O)(=O)c3ccc(F)cc3)ccc2O[C@@H]1CN(C)C(=O)NC1CCCCC1,0.0955%
8,O=C(C[C@@H]1C=C[C@H](NC(=O)C2CCC2)[C@@H](CO)O1)NCC1CC1,0.225%
9,N#C[C@@H]1[C@H](c2ccccc2-c2ccccc2F)[C@@H](CO)N1C(=O)C1CCOCC1,0.163%
10,CC(C)NC(=O)N(C)C[C@@H]1Oc2ncc(C#CC3CC3)cc2C(=O)N([C@@H](C)CO)C[C@H]1C,-0.634%
11,O=C(C[C@H]1C=C[C@@H](NC(=O)Nc2cc(F)ccc2F)[C@@H](CO)O1)NCc1ccc2c(c1)OCO2,0.137%
12,C[C@@H]1CCCCO[C@@H](CN(C)S(=O)(=O)c2cn(C)cn2)[C@@H](C)CN([C@@H](C)CO)C(=O)c2cc(NC(=O)NC3CCCCC3)ccc2O1,0.153%
13,Cc1ccc(-c2ccc([C@H]3[C@H]4CN(S(=O)(=O)c5cccc(F)c5)CC(=O)N4[C@H]3CO)cc2)cc1,0.287%
14,COc1ccc2c3c(n(C)c2c1)[C@H](CO)N(Cc1ccccc1)CC31CCN(C)CC1,0.287%
15,CCCC(=O)Nc1ccc2c(c1)OC[C@H](C)N(CCc1ccccc1)C[C@H](C)[C@@H](OC)CN(C)C2=O,-0.359%
16,O=C(c1ccccn1)N1CC2(C1)[C@@H](c1ccccc1)[C@@H](CO)N2C(=O)C1CCCCC1,-0.0175%
17,C/C=C/c1ccc([C@H]2[C@@H](CO)N3CCCCN(C(=O)c4ccc(F)cc4)C[C@@H]23)cc1,0.11%
18,COc1ccc(N2C(=O)C3CCCN3C2c2cc(OC)c(OC)cc2OC)cc1 (stereo not drawn),0%
19,C[C@H]1CN([C@@H](C)CO)C(=O)c2cccc(NC(=O)CCCCCC(=O)Nc3ccccc3N)c2O[C@@H]1CN(C)C(=O)NC1CCCCC1,-1.38%
20,O=C(CC1CC1)N1[C@@H](CO)[C@H](c2ccccc2)C12CN(Cc1cccnc1)C2,0.0215%
21,C[C@H](CO)N1C[C@H](C)[C@@H](CN(C)S(C)(=O)=O)Oc2ccc(NC(=O)Nc3ccc4c(c3)OCO4)cc2CC1=O,0.005%

# Source: PubChem BioAssay AID743238 (Broad Institute, 2013)
